We go through 25 compounds from ChEMBL document CHEMBL1255504, “Functional profiling of p53-binding sites in Hdm2 and Hdmx using a genetic selection system” (Bioorg Med Chem, 2010).

The term inhibition denotes the change of the read-out against control, counted positive when it falls. What is called IC50 is the concentration that inhibits the measured activity by half.

Activity calls are given as the source filed them. No cut-off for these calls is given here. Where a SMILES comes first, the peptide text is derived from it. The star is where a group is joined. Isobutyryl = CC(C)C(=O)*; Piperidide = C1CCN(*)CC1; Cbz = O=C(OCc1ccccc1)*; PhAc = O=C(Cc1ccccc1)*; Boc = CC(C)(C)OC(=O)*; NHBn = c1ccc(CN*)cc1; Piv = CC(C)(C)C(=O)*; NHtBu = CC(C)(C)N*

For data set [1], the target named is T1, E3 ubiquitin-protein ligase Mdm2 (Homo sapiens, UniProt Q00987). The data set can be described thus: Inhibition of GST-tagged p53 binding to Hdm2 by ELISA. For orientation: ELISA stands for enzyme-linked immunosorbent assay.
Data set [2] in a line: Solubility of the compound. It counts as physicochemical.
The target of data set [3] is T2, Protein Mdm4 (Homo sapiens) (UniProt O15151).
T2 sequence (whole entry): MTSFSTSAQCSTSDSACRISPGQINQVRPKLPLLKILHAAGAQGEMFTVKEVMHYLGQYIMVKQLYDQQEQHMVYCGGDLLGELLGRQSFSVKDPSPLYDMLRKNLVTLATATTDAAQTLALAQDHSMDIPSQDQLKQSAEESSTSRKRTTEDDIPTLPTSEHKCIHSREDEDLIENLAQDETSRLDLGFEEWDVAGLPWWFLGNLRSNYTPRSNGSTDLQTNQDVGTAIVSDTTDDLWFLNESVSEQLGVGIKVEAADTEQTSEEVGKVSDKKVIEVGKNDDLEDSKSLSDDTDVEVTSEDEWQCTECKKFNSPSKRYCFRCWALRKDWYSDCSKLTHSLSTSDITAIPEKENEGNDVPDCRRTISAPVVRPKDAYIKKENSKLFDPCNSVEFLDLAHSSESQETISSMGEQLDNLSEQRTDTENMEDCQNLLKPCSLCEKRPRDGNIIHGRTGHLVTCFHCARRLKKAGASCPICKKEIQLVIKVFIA
The data set can be described thus: Inhibition of GST-tagged MDMX expressed in Escherichia coli harboring integrated p53-Hmd2 protein assessed as blockade of enzyme-p53 interaction by beta-galactosidase assay. Conditions: concentration not given here. The procedure, abridged:
(§1)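 E. coli reporter strain SNS126 (HIS3-KanR-lacZ) carrying chromosomally integrated DBD-fusion repressor halves (Hdm2–p53 or Hdmx–p53), transformed with SICLOPPS cyclic-peptide constructs and tested in both native and opposite strains. Cells grown on solid LB with 32 µM IPTG plus 9.7 µM L-arabinose; β-galactosidase measured by ONPG hydrolysis. % derepression = percent β-galactosidase enhancement relative to unrepressed (DBD-only) control.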

Data set [4] deals with T2, Protein Mdm4 (Homo sapiens). The data set can be described thus: Inhibition of GST-tagged MDMX expressed in Escherichia coli harboring integrated p53-Hmd2 protein assessed as enzyme-p53 interaction by beta-galactosidase assay. The conditions noted are these: concentration not given here. Set-up: concentration or dose not given beside the values. Put shortly:
as §1

The target is the same in data set [5]. The data set can be described thus: Inhibition of GST-tagged MDMX expressed in Escherichia coli harboring integrated p53-MDMX protein assessed as enzyme-p53 interaction by beta-galactosidase assay. Set-up: concentration or dose not given beside the values. Conditions: concentration not given here. The procedure, abridged:
as §1

For data set [6] the target is unchanged. The data set is described as follows: Inhibition of GST-tagged MDMX expressed in Escherichia coli harboring integrated p53-Hmd2 protein assessed as enhancement of enzyme-p53 interaction by beta-galactosidase assay. Set-up: concentration or dose not given beside the values. The conditions noted are these: concentration not given here. The procedure, abridged: as §1

For data set [7] the target is unchanged. The data set can be described thus: Inhibition of GST-tagged MDMX expressed in Escherichia coli harboring integrated p53-MDMX protein assessed as enhancement of enzyme-p53 interaction by beta-galactosidase assay. Set-up: concentration or dose not given beside the values. The conditions noted are these: concentration not given here. The procedure, abridged:
as §1

The target is the same in data set [8]. The data set is described as follows: Inhibition of GST-tagged MDMX expressed in Escherichia coli harboring integrated p53-MDMX protein assessed as blockade of enzyme-p53 interaction by beta-galactosidase assay. Set-up: concentration or dose not given beside the values. Conditions: concentration not given here. Put shortly:
as §1

Data set [9] has as its target T1, E3 ubiquitin-protein ligase Mdm2. The data set is described as follows: Inhibition of GST-tagged Hdm2 expressed in Escherichia coli harboring integrated p53-Hmd2 protein assessed as blockade of enzyme-p53 interaction by beta-galactosidase assay. Conditions: concentration not given here. The procedure, abridged:
as §1
Target sequence in this assay (Q00987 whole entry, looked up): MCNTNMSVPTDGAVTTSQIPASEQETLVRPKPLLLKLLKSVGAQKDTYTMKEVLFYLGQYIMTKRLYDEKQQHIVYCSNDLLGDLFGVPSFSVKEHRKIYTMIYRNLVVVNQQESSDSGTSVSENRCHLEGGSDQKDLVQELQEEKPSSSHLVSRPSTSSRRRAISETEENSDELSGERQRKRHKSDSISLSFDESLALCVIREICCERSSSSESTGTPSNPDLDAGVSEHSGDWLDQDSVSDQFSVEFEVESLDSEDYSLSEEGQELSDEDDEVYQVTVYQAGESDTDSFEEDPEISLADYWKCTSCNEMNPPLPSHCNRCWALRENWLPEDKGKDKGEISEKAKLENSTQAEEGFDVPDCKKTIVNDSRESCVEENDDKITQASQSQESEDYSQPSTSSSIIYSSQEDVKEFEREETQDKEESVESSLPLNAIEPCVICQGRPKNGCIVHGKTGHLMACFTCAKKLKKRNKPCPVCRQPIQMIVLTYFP

The target is the same in data set [10]. The data set is described as follows: Inhibition of GST-tagged Hdm2 expressed in Escherichia coli harboring integrated p53-Hmd2 protein assessed as enzyme-p53 interaction by beta-galactosidase assay. The conditions noted are these: concentration not given here. Put shortly:
as §1
Target sequence in this assay (Q00987 whole entry, looked up): as above

For data set [11] the target is unchanged. The data set is described as follows: Inhibition of GST-tagged Hdm2 expressed in Escherichia coli harboring integrated p53-MDMX protein assessed as enzyme-p53 interaction by beta-galactosidase assay. The conditions noted are these: concentration not given here. The procedure, abridged:
as §1
Target sequence in this assay (Q00987 whole entry, looked up): as above

Data set [12] has the same target. The data set can be described thus: Inhibition of GST-tagged Hdm2 expressed in Escherichia coli harboring integrated p53-Hmd2 protein assessed as enhancement of enzyme-p53 interaction by beta-galactosidase assay. The conditions noted are these: concentration not given here. The procedure, abridged:
as §1
Target sequence in this assay (Q00987 whole entry, looked up): as above

Data set [13] has the same target. The data set can be described thus: Inhibition of GST-tagged Hdm2 expressed in Escherichia coli harboring integrated p53-MDMX protein assessed as enhancement of enzyme-p53 interaction by beta-galactosidase assay. Conditions: concentration not given here. Put shortly:
as §1
Target sequence in this assay (Q00987 whole entry, looked up): as above

The target is the same in data set [14]. The data set can be described thus: Inhibition of GST-tagged Hdm2 expressed in Escherichia coli harboring integrated p53-MDMX protein assessed as blockade of enzyme-p53 interaction by beta-galactosidase assay. Conditions: concentration not given here. The procedure, abridged:
as §1
Target sequence in this assay (Q00987 whole entry, looked up): as above

In the case of `CC(C)(C)OC(=O)N[C@@H](CCCNC(=N)N)C(=O)N[C@@H](Cc1c[nH]c2ccccc12)C(=O)N[C@@H](Cc1ccccc1)C(=O)N1CCCCC1`, in data set [1], the inhibition entry is “inactive”.

As to `CC(C)COC(=O)N[C@@H](CCCNC(=N)N)C(=O)N[C@@H](Cc1c[nH]c2ccccc12)C(=O)N[C@@H](Cc1ccccc1)C(=O)NC(C)(C)C`, the inhibition entry in data set [1] was “inactive”.

Regarding `CC(C)COC(=O)N[C@@H](CCCNC(=N)N)C(=O)N[C@@H](Cc1c[nH]c2ccccc12)C(=O)N[C@@H](Cc1ccccc1)C(=O)NCc1ccccc1`, the inhibition result in [1] was “inactive”.

`CC(C)(C)OC(=O)N[C@@H](CCCNC(=N)N)C(=O)N[C@@H](Cc1c[nH]c2ccccc12)C(=O)N[C@@H](Cc1ccccc1)C(=O)NCc1ccccc1` (Boc-Arg-Trp-Phe-NHBn): the inhibition entry in data set [1] is “inactive”.

For the compound `CC(C)(C)NC(=O)[C@H](Cc1ccccc1)NC(=O)[C@H](Cc1c[nH]c2ccccc12)NC(=O)[C@H](CCCNC(=N)N)NC(=O)OC(C)(C)C` (Boc-Arg-Trp-Phe-NHtBu), the inhibition entry in data set [1] is “inactive”.

`CC(C)[C@H](NC(=O)[C@H](Cc1ccc(O)cc1)NC(=O)[C@H](Cc1ccc(O)cc1)NC(=O)[C@H](Cc1ccccc1)NC(=O)OC(C)(C)C)C(=O)N1CCCCC1` (Boc-FYYV-Piperidide): in [2], the solubility result is “Insoluble”.

Turning to `CC[C@H](C)[C@H](NC(=O)OC(C)(C)C)C(=O)N[C@@H](Cc1ccccc1)C(=O)N[C@@H](Cc1ccc(O)cc1)C(=O)N[C@@H](Cc1ccc(O)cc1)C(=O)N[C@H](C(=O)N1CCCCC1)C(C)C` (Boc-IFYYV-Piperidide), the solubility entry in data set [2] was “Insoluble”.

As for `N=C(N)NCCC[C@H](NC(=O)OCc1ccccc1)C(=O)N[C@@H](Cc1c[nH]c2ccccc12)C(=O)N[C@@H](Cc1ccccc1)C(=O)NCc1ccccc1` (Cbz-Arg-Trp-Phe-NHBn), the inhibition result in [1] was “inactive”.

As to `N=C(N)NCCC[C@H](NC(=O)OCc1ccccc1)C(=O)N[C@@H](Cc1c[nH]c2ccccc12)C(=O)N[C@@H](Cc1ccccc1)C(=O)N1CCCCC1` (Cbz-Arg-Trp-Phe-Piperidide), the inhibition entry in [1] is “inactive”.

For `CC(C)C(=O)N[C@@H](CCCNC(=N)N)C(=O)N[C@@H](Cc1c[nH]c2ccccc12)C(=O)N[C@@H](Cc1ccccc1)C(=O)NCc1ccccc1` (Isobutyryl-Arg-Trp-Phe-NHBn), in data set [1], the inhibition entry is “inactive”.

`CC(C)C(=O)N[C@@H](CCCNC(=N)N)C(=O)N[C@@H](Cc1c[nH]c2ccccc12)C(=O)N[C@@H](Cc1ccccc1)C(=O)NC(C)(C)C` (Isobutyryl-Arg-Trp-Phe-NHtBu): the inhibition entry in [1] is “inactive”.

In the case of `N=C(N)NCCC[C@H](NC(=O)Cc1ccccc1)C(=O)N[C@@H](Cc1c[nH]c2ccccc12)C(=O)N[C@@H](Cc1ccccc1)C(=O)NCc1ccccc1` (PhAc-Arg-Trp-Phe-NHBn), in [1], the inhibition entry is “inactive”.

Turning to `CC(C)(C)NC(=O)[C@H](Cc1ccccc1)NC(=O)[C@H](Cc1c[nH]c2ccccc12)NC(=O)[C@H](CCCNC(=N)N)NC(=O)Cc1ccccc1` (PhAc-Arg-Trp-Phe-NHtBu), the inhibition entry in [1] was “inactive”.

For `CC(C)(C)C(=O)N[C@@H](CCCNC(=N)N)C(=O)N[C@@H](Cc1c[nH]c2ccccc12)C(=O)N[C@@H](Cc1ccccc1)C(=O)NCc1ccccc1` (Piv-Arg-Trp-Phe-NHBn), the inhibition entry in data set [1] was “inactive”.

Regarding `CC(C)(C)NC(=O)[C@H](Cc1ccccc1)NC(=O)[C@H](Cc1c[nH]c2ccccc12)NC(=O)[C@H](CCCNC(=N)N)NC(=O)C(C)(C)C` (Piv-Arg-Trp-Phe-NHtBu), the inhibition result in data set [1] was “inactive”.

As to `CC[C@H](C)[C@@H]1NC(=O)[C@H](C)NC(=O)[C@H](C(C)C)NC(=O)[C@H](Cc2ccc(O)cc2)NC(=O)[C@H](Cc2ccc(O)cc2)NC(=O)[C@H](Cc2ccccc2)NC1=O` (cyclo(AIFYYV)), in data set [1], the Activity entry was “Dose-dependent effect” and the concentration for half-maximal inhibition (IC50) turned out to be 209 µM.

For the compound H-CDLRWF-OH, the inhibition in [3] was determined as 6%; in data set [4] it was 37%; in [5], 86%; in data set [6], 4%; in data set [7] it was 45%; in data set [8], 76%.

Take H-CHLRWL-OH: the inhibition was found to be 10% in [3]; 41% in data set [4]; 75% in data set [5]; 7% in data set [6]; 34% in data set [7]; 58% in [8].

As to H-CIFYYV-OH, the inhibition in [9] came out at 51%; in data set [10], 67%; in data set [11], 66%; in data set [12], 34%; in data set [13] it was 24%; in [14], 42%.

With H-CIWWYM-OH, the inhibition in data set [9] worked out at 12%; in data set [10], 41%; in [11] it was 70%; in [12], 8%; in data set [13], 29%; in data set [14], 49%.

On to H-CKAVLF-OH, for which the inhibition in [3] was 7%; in data set [4], 38%; in data set [5], 71%; in data set [6], 5%; in [7] it was 30%; in data set [8], 51%.

For the compound H-CLFFNY-OH, the inhibition in data set [3] was 18%; in [4] it was 45%; in data set [5] it was 69%; in data set [6] it was 12%; in data set [7], 28%; in data set [8] it was 47%.

For H-CLWWYM-OH, the inhibition in [9] was determined as 18%; in data set [10], 45%; in data set [11] it was 65%; in data set [12], 12%; in data set [13], 24%; in data set [14] it was 41%.

As for H-CMFYYI-OH, the inhibition came to 18% in [9]; 45% in data set [10]; 63% in data set [11]; 12% in [12]; 22% in [13]; 37% in data set [14].

Turning to H-CRLLDF-OH, the inhibition in data set [3] came out at 7%; in data set [4], 38%; in [5], 70%; in data set [6], 5%; in [7], 29%; in data set [8], 49%.
